{"data": "Measured values of several laboratories", "target": "Beta-2 adrenergic receptor (ADRB2, Homo sapiens, UniProt P07550)", "note": "Each line is one published result; the experiments were not run side by side."}
{"Compound": "Clc1ccc2c(C3CCN(CCc4c[nH]c5ccccc45)CC3)c[nH]c2c1", "assay": "ligand displacement, radioligand", "conditions": "10 µM", "endpoint": "inhibition", "result": "91%"}
{"Compound": "Nc1ncc(-c2nc(N3CCOCC3)nc(N3CCOCC3)n2)c(C(F)F)n1", "assay": "cell-free assay, radioligand", "conditions": "10 µM", "endpoint": "remaining signal", "result": "98%"}
{"Compound": "c1ccc(C(NCCNC(c2ccccc2)c2ccccc2)c2ccccc2)cc1", "assay": "cell-free assay", "conditions": "10 µM", "endpoint": "inhibition", "result": "1%"}
{"Compound": "COCc1c(-c2cc3cc(C)cc(OC)c3s2)c2c(N)ncnn2c1CN1CCNC(=O)C1", "assay": "ligand displacement, radioligand", "conditions": "10 µM", "endpoint": "inhibition", "result": "14%"}
{"Compound": "CN(CCN1CCC(OC(=O)Nc2ccccc2-c2ccccc2)CC1)C(=O)c1ccc(CN2CCC(C(N)=O)CC2)cc1", "assay": "ligand displacement, radioligand", "conditions": "1 µM", "endpoint": "inhibition", "result": "-1%"}
{"Compound": "CCN(CC)CCCC[C@H](NC(=O)[C@H](CC(C)C)NC(=O)[C@H](C)NC(=O)[C@H](Cc1ccccc1)NC(=O)c1ccc(C(C)(C)C)cc1)C(=O)N[C@@H](CO)C(=O)OC", "assay": "ligand displacement, radioligand", "conditions": "10 µM", "endpoint": "remaining binding", "result": "101%"}
{"Compound": "COc1ccc(S(=O)(=O)N2CCCCC2)cc1C", "assay": "ligand displacement, radioligand", "conditions": "10 µM", "endpoint": "inhibition", "result": "< 30%"}
{"Compound": "CC(C)Cn1cnc2c(N)nc3ccccc3c21", "assay": "ligand displacement, radioligand", "conditions": "10 µM", "endpoint": "inhibition", "result": "18%"}
{"Compound": "CC(C)N1CCC[C@H]1CNC(=O)c1cn(C2CCCC2)c(=O)c2c1c1ccccc1n2C", "assay": "ligand displacement, radioligand", "conditions": "10 µM", "endpoint": "inhibition", "result": "-8%"}
{"Compound": "O=C(Nc1cccnn1)N1CCN([C@@H]2CCOc3cc(C(F)(F)F)ccc32)CC1", "assay": "cell-free assay", "conditions": "20 µM", "endpoint": "inhibition", "result": "10%"}
{"Compound": "Cc1c(N2CCNCC2)nc2ccc(Br)cc2c1C(=O)NC[C@H](CCC(=O)O)c1ccccc1Cl", "assay": "ligand displacement", "conditions": "10 µM", "endpoint": "inhibition", "result": "18.4%"}
{"Compound": "O=C(NC[C@H](O)CO)[C@@H]1C[C@H](c2ccccc2)CCN1 (mixture of isomers)", "assay": "ligand displacement, radioligand", "conditions": "10 µM", "endpoint": "inhibition", "result": "-15.9%"}
{"Compound": "CC(Cc1ccc2c(c1)OCO2)NCC(O)c1ccc(O)c(O)c1 (centres unmarked)", "assay": "β-arrestin recruitment, agonist", "endpoint": "Emax", "result": "131%"}
{"Compound": "Cn1cncc1[C@@](O)(COc1ccc(C#N)cc1-c1ccc(OC(F)(F)F)cc1)c1ccc(C#N)cc1", "assay": "ligand displacement", "conditions": "10 µM", "endpoint": "inhibition", "result": "23.1%"}
